Experiments:
[1] = Drug metabolism in beagle dog hepatocytes assessed as DPH-123554 metabolite level at 25 uM after 3 hrs by LC-MS/MS analysis; type: ADME, cell-based, Canis lupus familiaris, Hepatocyte
Method in brief: (§1)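 Mouse, rat, dog, monkey and human hepatocytes (trypan blue viability checked) at 1.0×10^6 cells/ml in Krebs-Henseleit buffer were incubated with 25 µM compound, in duplicate. Conditions were 37°C, 95/5 O2/CO2, orbital shaking, 3 h. 7-Ethoxycoumarin and 7-hydroxycoumarin (100 µM) served as positive controls, with a cell-free negative control. Reactions were quenched with ice-cold acetonitrile, then sonicated and centrifuged; supernatants were analysed by LC/MS/MS.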

[2] = Detection of compound level in beagle dog hepatocytes treated with 25 uM of BMS-562086 after 3 hrs by LC-MS/MS analysis; type: ADME, cell-based, Canis lupus familiaris, Hepatocyte; method in brief: as §1
[3] = Drug metabolism in beagle dog hepatocytes assessed as BMS-572273 metabolite level at 25 uM after 3 hrs by LC-MS/MS analysis; type: ADME, cell-based, Canis lupus familiaris, Hepatocyte; method in brief: as §1
Liver microsome [4] = experiment: Drug metabolism in dog liver microsomes at 100 uM after 1 hr in presence of NADPH; type: ADME, Canis lupus familiaris
Method in brief: (§2)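 Liver microsomes (1 mg/ml protein) in 100 mM phosphate buffer with 100 µM test compound. Reaction started by adding NADPH (1 mM), then run at 37°C for 1 h in a shaking water bath, in duplicate. Controls lacked microsomal protein or NADPH; 7-ethoxycoumarin (100 µM) was the positive control. Metabolites identified by LC/MS/MS.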

[5] = Drug metabolism in cynomolgus monkey liver microsomes at 100 uM after 1 hr in presence of NADPH; type: ADME, Macaca fascicularis
Method in brief: (§3)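 Mouse, rat, dog, monkey and human liver microsomes (1 mg/ml protein) were incubated with 100 µM compound in 100 mM phosphate buffer. Reactions were started with 1 mM NADPH and run 1 h at 37°C in duplicate. Controls lacked protein or NADPH, plus a 7-ethoxycoumarin (100 µM) positive control. Metabolites were identified by LC/MS/MS.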

Liver microsome [6] = experiment: Detection of compound level in beagle dog liver microsomes treated with 100 uM of BMS-562086 after 1 hr by LC-MS/MS analysis
[7] = Drug metabolism in rat hepatocytes at 25 uM after 3 hrs by LC-MS/MS analysis; type: ADME, cell-based, Hepatocyte
Method in brief: (§4)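 Hepatocytes checked for viability by trypan blue exclusion, then diluted in Krebs-Henseleit buffer to 1.0 × 10^6 cells/ml. Incubated in duplicate with 25 µM compound at 37°C for 3 h on an orbital shaker (80 rpm) under 95/5 O2/CO2. Negative control had no cells. Stopped with ice-cold acetonitrile, sonicated, centrifuged; supernatant analysed by LC/MS/MS.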

Liver microsome [8] = experiment: Detection of compound level in rat liver microsomes treated with 100 uM of BMS-562086 after 1 hr by LC-MS/MS analysis
[9] = Detection of compound level in cynomolgus monkey cryopreserved hepatocytes treated with 25 uM of BMS-562086 after 3 hrs by LC-MS/MS analysis; type: ADME, cell-based, Macaca fascicularis, Hepatocyte; method in brief: as §1
[10] = Drug metabolism in cynomolgus monkey liver microsomes assessed as DPH-123554 metabolite level at 100 uM after 1 hr in presence of NADPH; type: ADME, Macaca fascicularis; method in brief: as §3
[11] = Drug metabolism in rat hepatocytes assessed as DPH-124921 metabolite level at 25 uM after 3 hrs by LC-MS/MS analysis; type: ADME, cell-based, Hepatocyte; method in brief: as §4
[12] = Drug metabolism in human cryopreserved hepatocytes at 25 uM after 3 hrs by LC-MS/MS analysis; type: ADME, cell-based, Hepatocyte; method in brief: as §4
Liver microsome [13] = experiment: Drug metabolism in beagle dog liver microsomes assessed as DPH-123554 metabolite level at 100 uM after 1 hr in presence of NADPH; type: ADME, Canis lupus familiaris; method in brief: as §3
[14] = Drug metabolism in cynomolgus monkey cryopreserved hepatocytes assessed as DPH-124921 metabolite level at 25 uM after 3 hrs by LC-MS/MS analysis; type: ADME, cell-based, Macaca fascicularis, Hepatocyte; method in brief: as §1
Hepatocyte [15] = experiment: Detection of compound level in human cryopreserved hepatocytes treated with 25 uM of BMS-562086 after 3 hrs by LC-MS/MS analysis; type: ADME, cell-based; method in brief: as §1
[16] = Retention time of the compound by HPLC method; type: physicochemical
[17] = Drug metabolism in mouse hepatocytes assessed as BMS-572273 metabolite level at 25 uM after 3 hrs by LC-MS/MS analysis; type: ADME, cell-based, Hepatocyte; method in brief: as §4
[18] = Drug metabolism in beagle dog hepatocytes assessed as DPH-124921 metabolite level at 25 uM after 3 hrs by LC-MS/MS analysis; type: ADME, cell-based, Canis lupus familiaris, Hepatocyte; method in brief: as §1
Liver microsome [19] = experiment: Drug metabolism in rat liver microsomes assessed as DPH-123554 metabolite level at 100 uM after 1 hr in presence of NADPH; type: ADME; method in brief: as §2
Hepatocyte [20] = experiment: Detection of compound level in rat hepatocytes treated with 25 uM of BMS-562086 after 3 hrs by LC-MS/MS analysis; type: ADME, cell-based; method in brief: as §1
Liver microsome [21] = experiment: Drug metabolism in rat liver microsomes assessed as BMS-572273 metabolite level at 100 uM after 1 hr in presence of NADPH; type: ADME; method in brief: as §2
[22] = Drug metabolism in human cryopreserved hepatocytes assessed as DPH-124921 metabolite level at 25 uM after 3 hrs by LC-MS/MS analysis; type: ADME, cell-based, Hepatocyte; method in brief: as §4
[23] = Drug metabolism in beagle dog hepatocytes at 25 uM after 3 hrs by LC-MS/MS analysis; type: ADME, cell-based, Canis lupus familiaris, Hepatocyte; method in brief: as §1
[24] = Drug metabolism in rat hepatocytes assessed as BMS-572273 metabolite level at 25 uM after 3 hrs by LC-MS/MS analysis; type: ADME, cell-based, Hepatocyte; method in brief: as §4
[25] = Drug metabolism in human cryopreserved hepatocytes assessed as DPH-123554 metabolite level at 25 uM after 3 hrs by LC-MS/MS analysis; type: ADME, cell-based, Hepatocyte; method in brief: as §4
Liver microsome [26] = experiment: Drug metabolism in human liver microsomes assessed as DPH-123554 metabolite level at 100 uM after 1 hr in presence of NADPH; type: ADME; method in brief: as §2
[27] = Drug metabolism in cynomolgus monkey liver microsomes assessed as BMS-572273 metabolite level at 100 uM after 1 hr in presence of NADPH; type: ADME, Macaca fascicularis; method in brief: as §3
[28] = Detection of compound level in mouse liver microsomes treated with BMS-562086 by LC-MS/MS analysis
[29] = Drug metabolism in rat hepatocytes assessed as DPH-123554 metabolite level at 25 uM after 3 hrs by LC-MS/MS analysis; type: ADME, cell-based, Hepatocyte; method in brief: as §4
Liver microsome [30] = experiment: Drug metabolism in human liver microsomes assessed as BMS-572273 metabolite level at 100 uM after 1 hr in presence of NADPH; type: ADME; method in brief: as §2
Liver microsome [31] = experiment: Drug metabolism in dog liver microsomes assessed as DPH-124921 metabolite level at 100 uM after 1 hr in presence of NADPH; type: ADME, Canis lupus familiaris; method in brief: as §3
[32] = Drug metabolism in mouse hepatocytes assessed as DPH-124921 metabolite level at 25 uM after 3 hrs by LC-MS/MS analysis; type: ADME, cell-based, Hepatocyte; method in brief: as §4
Liver microsome [33] = experiment: Drug metabolism in human liver microsomes at 100 uM after 1 hr in presence of NADPH; type: ADME; method in brief: as §2
Liver microsome [34] = experiment: Drug metabolism in human liver microsomes assessed as DPH-124921 metabolite level at 100 uM after 1 hr in presence of NADPH; type: ADME; method in brief: as §2
[35] = Drug metabolism in mouse hepatocytes at 25 uM after 3 hrs by LC-MS/MS analysis; type: ADME, cell-based, Hepatocyte; method in brief: as §4

CC[C@@H](C)Nc1nc(C)nc2c(-c3ccc(O)nc3C)c(C)nn12
metabolite_detected: Drug metabolism [1] | Drug metabolism [2] | Drug metabolism [3] | Drug metabolism (Liver microsome [4]) | Drug metabolism [5] | Drug metabolism (Liver microsome [6]) | Drug metabolism [7] | Drug metabolism (Liver microsome [8]) | Drug metabolism [9] | Drug metabolism [10] | Drug metabolism [11] | Drug metabolism [12] | Drug metabolism (Liver microsome [13]) | Drug metabolism [14] | Drug metabolism (Hepatocyte [15]) | Drug metabolism [17] | Drug metabolism [18] | Drug metabolism (Liver microsome [19]) | Drug metabolism (Hepatocyte [20]) | Drug metabolism (Liver microsome [21]) | Drug metabolism [22] | Drug metabolism [23] | Drug metabolism [24] | Drug metabolism [25] | Drug metabolism (Liver microsome [26]) | Drug metabolism [27] | Drug metabolism [28] | Drug metabolism [29] | Drug metabolism (Liver microsome [30]) | Drug metabolism (Liver microsome [31]) | Drug metabolism [32] | Drug metabolism (Liver microsome [33]) | Drug metabolism (Liver microsome [34]) | Drug metabolism [35]
32.1 min: Retention_time [16]

Source: ChEMBL document CHEMBL3526146, “In vitro and in vivo metabolism and pharmacokinetics of BMS-562086, a potent and orally bioavailable corticotropin-releasing factor-1 receptor antagonist” (Drug Metab Dispos, 2012)
